Assays:
Plasmodium falciparum [1] = assay: (§1) In vitro antimalarial activity for chloroquine-resistant Plasmodium falciparum in schizont maturation assay; format: functional, organism-based
Summary of the method: (§2)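 P. falciparum (lab chloroquine-sensitive strains; resistant field isolate from Jagadalpur patients) in O+ human RBCs, RPMI 1640 + 10% human serum, 37 °C, 5% CO2; sorbitol-synchronized rings at 2% in erythrocytes. Double dilutions, duplicate wells, 24 h. Giemsa smears: mature schizonts counted among 200 asexual parasites; inhibition = (1 − Nt/Nc) × 100.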

Plasmodium falciparum [2] = assay: (§3) In vitro antimalarial activity for chloroquine-sensitive Plasmodium falciparum in schizont maturation assay; format: functional, organism-based; summary of the method: as §2
Plasmodium falciparum [3] = assay: as §1; format: functional; summary of the method: as §2
Plasmodium falciparum [4] = assay: as §3; format: functional
Summary of the method: (§4)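 Chloroquine-sensitive P. falciparum, sorbitol-synchronized ring stages, cultured in O+ human RBCs in RPMI 1640 with 10% human serum at 37 °C under 5% CO2. Duplicate wells held erythrocytes at 2% ring-stage parasitaemia across double dilutions of compound. After 24 h, Giemsa smears were scored for mature schizonts among 200 asexual parasites. Inhibition was calculated as (1 − Nt/Nc)×100 against medium-only controls.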

Plasmodium falciparum [5] = assay: In vitro antimalarial activity as schizont maturation against drug-resistant Plasmodium falciparum; format: functional; summary of the method: as §2
Plasmodium falciparum [6] = assay: In vitro antimalarial activity as schizont maturation against drug-sensitive Plasmodium falciparum; format: functional; summary of the method: as §4

## O=C1NC2CCCC12 (stereo unspecified)
Plasmodium falciparum [1]
  IC50: 12.4 µM
Plasmodium falciparum [2]
  IC50: 13.5 µM
Plasmodium falciparum [3]
  IC90: 34.5 µM
  IC99: 48.7 µM
Plasmodium falciparum [4]
  IC90: 31.9 µM
  IC99: 42.2 µM

## O=C1C2CC=CC=CC2N1Cc1ccccc1 (stereo unspecified)
Plasmodium falciparum [1]
  IC50: 1.8 µM
Plasmodium falciparum [2]
  IC50: 1.8 µM
Plasmodium falciparum [3]
  IC90: 2.9 µM
  IC99: 3.3 µM
Plasmodium falciparum [4]
  IC90: 2.8 µM
  IC99: 3.2 µM

## O=C1NC2CCCCCCC12 (stereo unspecified)
Plasmodium falciparum [1]
  IC50: 8.4 µM
Plasmodium falciparum [2]
  IC50: 8.1 µM
Plasmodium falciparum [3]
  IC90: 33.9 µM
  IC99: 54.8 µM
Plasmodium falciparum [4]
  IC90: 33.7 µM
  IC99: 51.2 µM

## O=C1NC2CC/C=C\CCC12 (stereo unspecified)
Plasmodium falciparum [1]
  IC50: 7.3 µM
Plasmodium falciparum [2]
  IC50: 6.8 µM
Plasmodium falciparum [3]
  IC90: 26.1 µM
  IC99: 48.7 µM
Plasmodium falciparum [4]
  IC90: 25.4 µM
  IC99: 43.4 µM

## O=C1C2CCCCCCC2N1Cc1ccccc1 (stereo unspecified)
Plasmodium falciparum [1]
  IC50: 7.9 µM
Plasmodium falciparum [2]
  IC50: 8.1 µM
Plasmodium falciparum [3]
  IC90: 19.4 µM
  IC99: 27.4 µM
Plasmodium falciparum [4]
  IC90: 18.8 µM
  IC99: 25.2 µM

## O=C1C2CCCC2N1Cc1ccccc1 (stereo unspecified)
Plasmodium falciparum [1]
  IC50: 7.4 µM
Plasmodium falciparum [2]
  IC50: 6.5 µM
Plasmodium falciparum [3]
  IC90: 12.4 µM
  IC99: 14.5 µM
Plasmodium falciparum [4]
  IC90: 11.2 µM
  IC99: 12.3 µM

## O=C1C2CC=CCC2N1Cc1ccccc1 (stereo unspecified)
Plasmodium falciparum [1]
  IC50: 1.6 µM
Plasmodium falciparum [2]
  IC50: 1.5 µM
Plasmodium falciparum [3]
  IC90: 6.1 µM
  IC99: 6.4 µM
Plasmodium falciparum [4]
  IC90: 5.6 µM
  IC99: 6.1 µM

## O=C1NC2CC=CCC12 (stereo unspecified)
Plasmodium falciparum [1]
  IC50: 8.7 µM
Plasmodium falciparum [2]
  IC50: 9.1 µM
Plasmodium falciparum [3]
  IC90: 21.2 µM
  IC99: 25.3 µM
Plasmodium falciparum [4]
  IC90: 19.3 µM
  IC99: 23.2 µM

## O=C1NC2C=CC=CCC12 (stereo unspecified)
Plasmodium falciparum [1]
  IC50: 4.6 µM
Plasmodium falciparum [3]
  IC90: 15.4 µM
  IC99: 24.8 µM
Plasmodium falciparum [4]
  IC90: 14.5 µM
  IC99: 20.1 µM

## O=C1C2CC/C=C\CCC2N1Cc1ccccc1 (stereo unspecified)
Plasmodium falciparum [1]
  IC50: 5.8 µM
Plasmodium falciparum [2]
  IC50: 5.4 µM
Plasmodium falciparum [3]
  IC90: 11.4 µM
  IC99: 14.5 µM
Plasmodium falciparum [4]
  IC90: 10.7 µM
  IC99: 13.3 µM

## CCN(CC)CCCC(C)Nc1ccnc2cc(Cl)ccc12 (stereo unspecified) [CHLOROQUINE]
Plasmodium falciparum [5]
  IC90: 0.5 µM
Plasmodium falciparum [6]
  IC90: 0.05 µM

Reference: ChEMBL document CHEMBL1142002, “Design, synthesis and biological evaluation of novel bicyclic beta-lactams as potential antimalarials” (Bioorg Med Chem Lett, 2005)
